{"data": "Results of several laboratories", "organism": "Staphylococcus aureus", "read-out": "microbial growth", "note": "Lines come from different studies, so protocols differ."}
{"SMILES": "COc1ccc(-c2nc3ccccc3[nH]2)cc1OC", "method": "broth dilution", "strain": "ATCC43300 MRSA", "notes": "drug-resistant strain", "MIC": "256 µg/mL"}
{"SMILES": "COC(=O)c1cc(-c2cccc(NC(=O)Nc3ccc(F)c(F)c3)c2)on1", "method": "broth dilution", "strain": "ATCC29213", "MIC": "> 64 µg/mL"}
{"SMILES": "CCCCCCCCCCCCCCCC(=O)C(F)(F)P(=O)(O)O", "strain": "ATCC33591 MRSA", "notes": "drug-resistant strain", "MIC": "100 µg/mL"}
{"SMILES": "COC(=O)c1cc(-c2cccc(NC(=O)Nc3ccc(Cl)c(Cl)c3)c2)on1", "method": "broth dilution", "strain": "ATCC29213", "MIC": "> 64 µg/mL"}
{"SMILES": "CCOc1ccc(-c2nc3ccccc3n2Cc2ccccc2)cc1", "method": "broth dilution", "strain": "ATCC43300 MRSA", "notes": "drug-resistant strain", "MIC": "64 µg/mL"}
{"SMILES": "COC(=O)c1cc(-c2cccc(NC(=S)Nc3cccc(Cl)c3)c2)on1", "method": "broth dilution", "strain": "ATCC29213", "MIC": "> 64 µg/mL"}
{"SMILES": "CN[C@H](CC(C)C)C(=O)N[C@H]1C(=O)N[C@@H](CC(N)=O)C(=O)N[C@H]2C(=O)N[C@H]3C(=O)N[C@H](C(=O)N[C@H](C(=O)O)c4cc(O)cc(O)c4-c4cc3ccc4O)[C@H](O)c3ccc(c(Cl)c3)Oc3cc2cc(c3O[C@@H]2O[C@H](CO)[C@@H](O)[C@H](O)[C@H]2O[C@H]2C[C@](C)(N)[C@H](O)[C@H](C)O2)Oc2ccc(cc2Cl)[C@H]1O", "method": "broth dilution", "strain": "ATCC25923", "MIC": "1 µg/mL"}
{"SMILES": "CCC(CC)c1cc(CCN2CCCN(Cc3ccc(C(F)(F)F)cc3)CC2)nc(-c2ccncc2)n1", "strain": "ATCCBAA1717", "notes": "drug-resistant strain, clinical isolate", "MIC": "4 µg/mL"}
{"SMILES": "O=C(CCCCC1CCCCC1)NP(=O)(O)O", "strain": "ATCC33591 MRSA", "notes": "drug-resistant strain", "MIC": "> 200 µg/mL"}
{"SMILES": "COC(=O)c1cc(-c2cccc(NC(=O)Nc3ccc(Cl)cc3)c2)on1", "method": "broth dilution", "strain": "ATCC29213", "MIC": "> 64 µg/mL"}
{"SMILES": "Oc1cccc(-c2nc3ccccc3[nH]2)c1", "method": "broth dilution", "strain": "ATCC43300 MRSA", "notes": "drug-resistant strain", "MIC": "128 µg/mL"}
{"SMILES": "CN[C@H](CC(C)C)C(=O)N[C@H]1C(=O)N[C@@H](CC(N)=O)C(=O)N[C@H]2C(=O)N[C@H]3C(=O)N[C@H](C(=O)N[C@H](C(=O)O)c4cc(O)cc(O)c4-c4cc3ccc4O)[C@H](O)c3ccc(c(Cl)c3)Oc3cc2cc(c3O[C@@H]2O[C@H](CO)[C@@H](O)[C@H](O)[C@H]2O[C@H]2C[C@](C)(N)[C@H](O)[C@H](C)O2)Oc2ccc(cc2Cl)[C@H]1O", "strain": "ATCC33592", "notes": "drug-resistant strain", "MIC": "0.39 µg/mL"}
{"SMILES": "COc1ccc(NC(=O)Nc2ccc(Cl)c(C(F)(F)F)c2)cc1", "strain": "NCTC8325", "MIC": "3 µM"}
{"SMILES": "CC1C(=NOCc2cn(-c3ccccc3)nn2)CC(c2ccccc2)OC1c1ccccc1 (stereo not drawn)", "method": "broth dilution", "strain": "MTCC96", "time": "24 h", "MIC": "25 µg/mL"}
{"SMILES": "CN[C@@H]1[C@H](O)[C@H](NC)[C@H]2O[C@@]3(O)C(=O)C[C@@H](C)O[C@H]3O[C@@H]2[C@H]1O", "method": "broth dilution", "strain": "8325", "MIC": "25 µg/mL"}
{"SMILES": "CC(=O)Nc1c2sscc-2[nH]c1=O", "strain": "MRSA", "notes": "drug-resistant strain", "MIC": "2.5 µM"}
{"SMILES": "CSc1ccc(-c2nc3ccc(C)cc3n2Cc2ccccc2)cc1", "method": "broth dilution", "strain": "ATCC43300 MRSA", "notes": "drug-resistant strain", "MIC": "256 µg/mL"}
{"SMILES": "CCCCCCCC(=O)CP(=O)(O)O", "strain": "ATCC33591 MRSA", "notes": "drug-resistant strain", "MIC": "200 µg/mL"}
{"SMILES": "COc1cc(Cc2cnc(N)nc2N)cc(OC)c1OC", "method": "broth dilution", "MIC": "~16.6 µM"}
{"SMILES": "Cc1ccc2nc(-c3cccnc3)[nH]c2c1", "method": "broth dilution", "strain": "ATCC43300 MRSA", "notes": "drug-resistant strain", "MIC": "128 µg/mL"}
{"SMILES": "COC[C@H]1OC(=O)c2coc3c2[C@@]1(C)C1=C(C3=O)[C@@H]2CCC(=O)[C@@]2(C)C[C@H]1OC(C)=O", "strain": "NCTC8325", "MIC": "> 30 µM"}
{"SMILES": "CCCCCC/C=C\\CCCCCCCCCC(=O)NP(=O)(O)O", "strain": "ATCC33591 MRSA", "notes": "drug-resistant strain", "MIC": "200 µg/mL"}
{"SMILES": "Cc1ccc2nc(-c3ccc(Cl)cc3)[nH]c2c1", "method": "broth dilution", "strain": "ATCC43300 MRSA", "notes": "drug-resistant strain", "MIC": "512 µg/mL"}
{"SMILES": "O=C(N[C@H](CO)[C@H](O)c1ccc([N+](=O)[O-])cc1)C(Cl)Cl", "strain": "USA300", "MIC": "4 µg/mL"}
{"SMILES": "CC(=O)O[C@H]1C[C@@]2(C)[C@@H](C[C@@H](O)[C@H]3[C@@]4(C)CC[C@@H](O)[C@@H](C)[C@@H]4CC[C@@]32C)/C1=C(\\CCC=C(C)C)C(=O)O", "strain": "ATCCBAA1721", "MIC": "8 µg/mL"}
{"SMILES": "Fc1ccc(-c2nc3ccccc3[nH]2)cc1", "method": "broth dilution", "strain": "ATCC43300 MRSA", "notes": "drug-resistant strain", "MIC": "512 µg/mL"}
{"SMILES": "COC(=O)c1cc(-c2cccc(NC(=O)Nc3ccc(C)cc3)c2)on1", "method": "broth dilution", "strain": "ATCC29213", "MIC": "> 64 µg/mL"}
{"SMILES": "CC(C)C[C@H](NC(=O)[C@@H](NC(=O)N[C@H](C(=O)O)C(C)C)[C@@H]1CCNC(=N)N1)C(=O)NCCCN[C@H](C(=O)O)[C@H](O[C@@H]1O[C@H](CN)[C@@H](O)[C@H]1O)[C@H]1O[C@@H](n2ccc(=O)[nH]c2=O)[C@H](O)[C@@H]1O", "strain": "NEWMAN", "MIC": "> 80 µg/mL"}
{"SMILES": "COc1cccc(-c2nc3ccccc3[nH]2)c1", "method": "broth dilution", "strain": "ATCC43300 MRSA", "notes": "drug-resistant strain", "MIC": "512 µg/mL"}
{"SMILES": "Cc1ccc2[nH]c3c(c2c1)CCCC3NCCc1ccc(Br)cc1 (stereo not drawn)", "method": "broth dilution", "strain": "VISA", "MIC": "4 µg/mL"}
{"SMILES": "CCOC(=O)c1nnn(-c2cccc(NC(=O)Nc3ccc(Cl)c(Cl)c3)c2)c1C", "method": "broth dilution", "strain": "ATCC29213", "MIC": "> 64 µg/mL"}
{"SMILES": "CC1(C)CC[C@]2(C(=O)O)CC[C@]3(C)C(=CC[C@@H]4[C@@]5(C)CC[C@H](O)C(C)(C)[C@@H]5CC[C@]43C)[C@@H]2C1", "strain": "252", "MIC": "256 µg/mL"}
{"SMILES": "CC(c1ccc(Cl)c(Cl)c1)n1cnc2cc3c(cc21)CCCC3 (stereo not drawn)", "MIC": "3.1 to 6.3 µg/mL"}
{"SMILES": "Cc1ccccc1-n1c(Cn2ncc3c(N)ncnc32)nc2cccc(C)c2c1=O", "strain": "NCTC8325", "MIC": "> 30 µM"}
{"SMILES": "CC1(C)S[C@@H]2[C@H](NC(=O)Cc3ccccc3)C(=O)N2[C@H]1C(=O)O", "strain": "USA300", "MIC": "128 µg/mL"}
{"SMILES": "COC(=O)c1cc(-c2cccc(NC(=O)Nc3cccc(Cl)c3Cl)c2)on1", "method": "broth dilution", "strain": "ATCC29213", "MIC": "8 to 16 µg/mL"}
